# Screens from PubChem BioAssay.
# Sampled rows, rich in hits. Any-hit rate of the full collection: about 4.1%.
# T cruzi inh: T. cruzi replication inhibition; T. cruzi beta-gal in NIH3T3, luminescence, 90 h; inhibition, % (no concentration beside the values); actives 1.4% (n = 300,000); AID 1885;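 active = mean inhibition across valid replicates above about 55%, limit read from the data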;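 note: signal also drops with host cell toxicity which is not excluded here; 0% = plate median of DMSO wells and 100% = zero luminescence signal; higher percent means less beta-gal luminescence so fewer parasites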
#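 System: NIH/3T3 fibroblasts plus reporter T. cruzi. Medium: DMEM plus 2% FBS. Probe or stimulus: 5000 reporter trypomastigotes per well. Compound: single 50 nL compound addition per well in DMSO. Incubation: co-culture of at least 90 h after 3 h attachment. Detection: GalScreen β-gal luminescence, detergent lysis, 60 min. Evaluation: parasite load inhibition, %.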
# DNA FID counter: displaces DNA intercalator in HCV helicase counter-screen. DNA fluorescent intercalator displacement, fluorescence. inhibition, % at 7.9 µM. actives 0.17% (n = 290,000). AID 1845; in the data active = inhibition above about 37%;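 note: 0% = vehicle and 100% = reference compound; higher means more ethidium bromide displaced from hairpin DNA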
# MEKK3 PB1 HTS: MEKK3-MEK5 PB1 interaction, increase or decrease; Q99759; bead-based flow cytometry, Alexa488-MEK5 binding to MEKK3; actives lie on both sides; 0 = blocked by unlabeled MEK5, 100 = vehicle; binding response (% of control), % at 10 µM; actives 1.4% (n = 290,000);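 active = binding response more than 3 SD above or below the average of its plate-row segment, actives on both sides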;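 note: Alexa488 bead fluorescence after subtracting the streptavidin-only scavenger bead signal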
# Target sequence (Q99759 whole entry, looked up): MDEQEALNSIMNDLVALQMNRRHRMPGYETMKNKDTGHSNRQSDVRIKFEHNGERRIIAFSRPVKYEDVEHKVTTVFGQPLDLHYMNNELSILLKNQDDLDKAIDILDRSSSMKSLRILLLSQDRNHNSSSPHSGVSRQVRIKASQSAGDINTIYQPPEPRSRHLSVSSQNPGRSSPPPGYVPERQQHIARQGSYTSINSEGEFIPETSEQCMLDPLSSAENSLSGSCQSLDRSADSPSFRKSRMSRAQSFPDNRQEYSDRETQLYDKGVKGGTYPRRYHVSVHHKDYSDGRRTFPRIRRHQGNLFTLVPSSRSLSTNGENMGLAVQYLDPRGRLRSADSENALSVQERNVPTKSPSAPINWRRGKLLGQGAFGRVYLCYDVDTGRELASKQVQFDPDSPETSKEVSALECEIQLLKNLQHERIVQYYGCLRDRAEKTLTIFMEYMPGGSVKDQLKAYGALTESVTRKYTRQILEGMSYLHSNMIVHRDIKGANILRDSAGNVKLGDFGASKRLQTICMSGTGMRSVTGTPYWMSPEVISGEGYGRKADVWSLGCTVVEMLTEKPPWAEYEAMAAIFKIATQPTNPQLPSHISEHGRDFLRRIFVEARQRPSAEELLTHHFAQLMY
# MEKK2 mut-MEK5: signal of MEK5 binding to mutant human MEKK2 PB1 domain; bead flow cytometry, Alexa488-MEK5 binding to MEKK2 mutant; percent response, % at 10 µM; actives 0.35% (n = 290,000); in the data active = percent response above about 24%, passing the limit was not always enough
# HCV NS3 hel inh: blocks Hepatitis C virus NS3 helicase unwinding; inhibition, % at 10.9 µM; actives 0.56% (n = 290,000); NS3 helicase DNA unwinding, Cy5 molecular beacon fluorescence;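 active = inhibition above the mean of all tested compounds plus 3 SD, set per campaign, cut at about 35% in these data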;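 note: 0% = DMSO wells and 100% = thioflavine S control wells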
#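 test system = hepatitis C virus NS3 helicase domain fragment enzyme | reagent = annealed dual-labelled DNA beacon duplex, ATP-started | times = 1 h at 25 °C | detection = Cy5 fluorescence, 0 and 60 min reads | read-out basis = percent inhibition from t60/t0 fluorescence ratio | control set = DMSO and thioflavine S | replication = one well per compound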
# MEKK2wt PB1 HTS: raises or lowers MEK5 binding to wildtype human MEKK2 PB1 domain; bead flow cytometry, Alexa488-MEK5 binding to MEKK2 WT; actives lie on both sides; binding response (% of control), % at 10 µM; actives 1.1% (n = 290,000); in the data active = binding response below about 67% or above about 130%
# MEKK2wt confirm: raises or lowers MEK5 binding to wildtype human MEKK2, retest; shares compounds with MEKK3 PB1 HTS; bead flow cytometry, Alexa488-MEK5 binding to MEKK2 WT; actives lie on both sides; binding response (% of control), % at 10 µM; actives 2.4% (n = 5,900); AID 1892; in the data active = binding response below about 16% or above about 210%; inactive = in between
# MEKK2mut-MEK5: signal of MEK5 binding to mutant human MEKK2, retest; actives 2% (n = 5,900); shares compounds with MEKK3 PB1 HTS; AID 1893; percent response, % at 10 µM; bead flow cytometry, Alexa488-MEK5 binding to MEKK2 mutant; in the data active = percent response mostly above about 71%, no sharp cut-off; inactive = mostly below about 38%;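 note: higher means compound restores mutant binding toward wildtype level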
# MEKK3-MEK5 inh: MEKK3-MEK5 PB1 inhibition, single concentration confirmation. shares compounds with MEKK3 PB1 HTS. actives 1.8% (n = 5,900). bead flow cytometry, Alexa488-MEK5 binding to MEKK3; stronger effect = lower value. binding response (% of control), % at 10 µM;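 active = binding response below 72% of control, or above a set upper limit, though filed actives all read lower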;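 note: 100% = DMSO only wells and 0% = binding blocked by excess unlabeled MEK5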
# * marks the source's active call; other numbers are inactive results; . = no result shown; [ ] = dose if it differs, or a comment.
SMILES,T cruzi inh,DNA FID counter,MEKK3 PB1 HTS,MEKK2 mut-MEK5,HCV NS3 hel inh,MEKK2wt PB1 HTS,MEKK2wt confirm,MEKK2mut-MEK5,MEKK3-MEK5 inh
Nc1c(C(=O)C2CC2)sc2nc(-c3cccs3)cc(C(F)(F)F)c12,-4,-6,95,-1,-6,59*[inhibitor],85,-7,101
CCc1cc2c(SCc3nc4sc(C(C)=O)c(C)c4c(=O)[nH]3)ncnc2s1,-9,-7,103,2,5,100,.,.,.
CCN(CC)CCCNC(=S)N1CCN(c2nc(-c3ccccc3)cs2)CC1,19,21,103,23,-42,143*,129,45,108
O=C(CN(Cc1ccco1)C(=O)CCC(=O)Nc1ccccn1)NCc1ccccc1,4,-25,102,-2,-6,104,.,.,.
COc1ccc(CCNC(=S)Nc2ccc(OC)cc2)cc1,-9,-4,126,0,-12,102,.,.,.
CCOC(=O)Nc1nc(-c2ccc(F)cc2F)cs1,-1,-7,109,1,4,100,.,.,.
CCCOC1OC(=O)c2c1ccc(OC)c2OC (stereo unspecified),-7,7,101,3,1,99,.,.,.
COc1ccc(-c2coc3cc(O)cc(O)c3c2=O)cc1OC,-3,-5,132*,30,5,116,105,-4,104
CCCC(=O)NC(c1ccc(OC)c(OC)c1)c1c(O)ccc2ccccc12 (stereo unspecified),-2,-20,106,4,-4,105,.,.,.
COCC(=O)O[C@]1(CCN(C)CCCc2nc3ccccc3[nH]2)CCc2cc(F)ccc2[C@@H]1C(C)C,40,.,118,19,.,172*,136,21,107
Cc1cc2cc(C(c3nnnn3Cc3ccco3)N3CCc4ccccc43)c(=O)[nH]c2cc1C (stereo unspecified),9,-22,100,-1,27,92,.,.,.
COc1ccc(NC(=O)c2cn(CCC#N)nc2-c2cccs2)cc1,10,2,140*,1,-4,108,104,4,104
O=C(CN(c1cc(Cl)ccc1Cl)S(=O)(=O)c1ccccc1)N1CCOCC1,11,-40,96,-5,-3,96,.,.,.
CCOC(=O)c1cc2cc([N+](=O)[O-])ccc2oc1=O,-2,-1,75*[inhibitor],-28,-1,76,102,7,100
O=C(NCCCN1CCCC1)c1cc2c(Cl)nc3ccccc3c2s1,54,22,103,17,-1,142*,143,21,107
Cc1ccc(OCC(O)CN2C(=O)NC(C)(C)C2=O)cc1 (stereo unspecified),-8,-2,73*[inhibitor],8,3,90,100,-7,101
C=CCN(C#N)c1nc(OC)nc(N2CCCC2)n1,5,-11,130*,11,-3,130,85,-7,80
O=C(Cc1ccc2cccnc2c1)c1ccc(O)cc1O,-13,-4,2.0*[inhibitor],-27,2,-1.0*[inhibitor],91,-7,89
O=C(O)COc1ccccc1C(Nc1ccccn1)c1cc(Cl)c2cccnc2c1O (stereo unspecified),-6,-33,99,-3,20,83,.,.,.
O=C(NCc1ccc(Cl)cc1)C(=O)NCC(c1ccco1)N1CCOCC1 (stereo unspecified),-9,-16,102,12,3,107,.,.,.
CC(C)(C)C(=O)Nc1ccc(NC(=O)C(C)(C)C)cc1,-11,1,48*[inhibitor],-31,-1,48,87,-12,78
CCCCNCC(=O)Nc1sc(C)c(C)c1C(=O)OCC,35,-7,79*[inhibitor],-2,-5,102,108,8,108
COc1ccc(C[C@H]2CN3C(=NC[C@@H]3Cc3ccc(O)cc3)N2CCNC(=O)c2ccc(C)c(Br)c2)cc1,28,12,111,96*,-72,247*,196,48,109
N#C/C(=C\c1ccc(C#N)cc1)C(=O)N1CCCC1,-20,4,71*[inhibitor],-3,-4,88,103,5,101
COc1ccc(N2CCN(CCCNC(=O)c3cc4sccc4n3C)CC2)cc1,31,28,108,18,-31,148*,126,22,108
SMILES,T cruzi inh,DNA FID counter,MEKK3 PB1 HTS,MEKK2 mut-MEK5,HCV NS3 hel inh,MEKK2wt PB1 HTS,MEKK2wt confirm,MEKK2mut-MEK5,MEKK3-MEK5 inh
CC(=O)Nc1ccc(S(=O)(=O)N(Cc2ccccc2)C(C)C)cc1,7,-14,1.0*[inhibitor],-18,-19,1.0*[inhibitor],92,-7,99
COc1ccc(C2c3[nH]c4ccccc4c3CCN2CCCn2cccn2)c(F)c1 (stereo unspecified),15,-6,87,-15,-14,91,.,.,.
N#Cc1cc(Cl)c(NCC2CCCO2)cc1C#N (stereo unspecified),-7,-4,106,1,7,104,.,.,.
Cc1cccc(NC(=O)C2(c3cccs3)CCOCC2)c1,-8,-12,103,-2,11,102,.,.,.
COc1ccc(CCNC(=O)C2(C)CCC(=O)N2Cc2ccc(C)cc2)cc1OC (stereo unspecified),2,-24,102,4,6,106,.,.,.
O=C(Nc1nnc(-c2ccco2)o1)c1cccc(N2C(=O)CCC2=O)c1,6,1,129*,4,1,117,102,-5,100
COC(=O)c1ccc(CNC(=O)c2ccc(COc3ccccc3)cc2)cc1,-27,-8,100,0,-1,100,.,.,.
O=C1OCCN1c1c(-c2ccccc2)c(-c2cccs2)nc2c(-c3ccccc3)cccc12,-2,-20,95,-10,1,82,.,.,.
